In ChEMBL document CHEMBL1129397, “Synthesis and biological activity of aromatic amino acid phosphoramidates of 5-fluoro-2'-deoxyuridine and 1-beta-arabinofuranosylcytosine: evidence of phosphoramidase activity” (J Med Chem, 1996) one finds IC50 data, which are given here for 6 molecules.

SMILES strings stand for the structures.

The subject of one experiment is L1210. Kind of experiment: In vitro cytotoxicity of compounds were determined on murine leukemia cell line (L1210). The following applies: Mus musculus. It counts as functional, cell-based. In outline: (§1)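 Cells were cultured with or without compound for 48 h at 37 °C in a 5% CO2–95% air atmosphere. Portions were then counted for proliferation and viability by trypan blue dye exclusion. IC50 was taken from the remaining viable cell number.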

Experiment [1] addresses T1, Thymidylate synthase (Mus musculus, UniProt P07607). Description: Inhibition of cellular thymidylate synthase activity of mouse fibroblast (L929 TK-) in permeabilised cells. Type of experiment: cell-based.
For experiment [2], the target named is T1, Thymidylate synthase. Kind of experiment: Inhibition of cellular thymidylate synthase activity of murine leukemia cell line (L1210) in permeabilised cells. Type of experiment: cell-based.
Experiment [3] has as its target T1, Thymidylate synthase. Kind of experiment: Inhibition of cellular thymidylate synthase activity of mouse fibroblast (L929 TK-) in intact cells. Type of experiment: cell-based.
The target of experiment [4] is T1, Thymidylate synthase. Description: Inhibition of cellular thymidylate synthase activity of murine leukemia cell line (L1210) in intact cells. It counts as cell-based.
The test system of another experiment is CCRF-CEM. Kind of experiment: In vitro cytotoxicity of compounds were determined on Inhibition of human leukemia cell line(CCRF-CEM). It counts as functional, cell-based. In outline:
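CCRF-CEM cells, or a CEM-TK⁻ variant with less than 1% of wild-type thymidine kinase activity, were grown in RPMI 1640 with 20% heat-inactivated FBS, penicillin, streptomycin and 0.5% human IL-2. Cells were cultured with or without compound for 48 h at 37 °C in 5% CO2. Proliferation and viability were then counted by trypan blue dye exclusion.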

The test system of the next experiment is L929 TK- (Mus musculus). Description: In vitro cytotoxicity of compounds were determined on murine fibroblast cell line (L929 TK-) in.
For another experiment, the system named is CEM-TK(-) (Homo sapiens). Kind of experiment: In vitro cytotoxicity of compounds were determined on human leukemia cells (CEM-TK-).
Experiment [5] deals with T1, Thymidylate synthase. Description: Inhibition of cellular thymidylate synthase activity of mouse fibroblast (L929 TK-) in permeabilised cells. Type of experiment: cell-based. In outline: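 L929 TK⁻ cells were permeabilized with high-molecular-weight dextran sulfate. Intracellular thymidylate synthase activity was then measured in situ by tritium release, and IC50 values were determined.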

Another experiment deals with L929. Description: In vitro cytotoxicity of compounds were determined on mouse fibroblast (L929 TK-). It counts as functional, cell-based. In outline:
as §1

The next experiment deals with CEM-TK(-). Description: In vitro cytotoxicity of compounds were determined on Inhibition of human leukemia cell line (CEM-TK).

T1 sequence (P07607 whole entry): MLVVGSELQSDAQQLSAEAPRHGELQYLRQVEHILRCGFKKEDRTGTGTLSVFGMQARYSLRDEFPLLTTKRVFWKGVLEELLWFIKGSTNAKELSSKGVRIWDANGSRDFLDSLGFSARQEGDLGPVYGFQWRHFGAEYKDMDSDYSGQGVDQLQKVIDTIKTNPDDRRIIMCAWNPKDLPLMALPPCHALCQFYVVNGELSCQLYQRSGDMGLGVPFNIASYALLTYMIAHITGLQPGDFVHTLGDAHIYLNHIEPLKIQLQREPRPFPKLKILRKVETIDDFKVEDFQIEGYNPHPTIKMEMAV

Regarding `COC(=O)[C@@H](NP(=O)(O)OC[C@H]1O[C@@H](n2cc(F)c(=O)[nH]c2=O)C[C@@H]1O)C1C=Nc2ccccc21` (some centres undefined), the IC50 (in general, the point on the concentration scale where inhibition reaches its midpoint) is 0.4 µM with L1210; over 1000 µM on Thymidylate synthase [1]; 2.3 µM against Thymidylate synthase [2]; 0.67 µM against Thymidylate synthase [3]; 12 µM against Thymidylate synthase [4]; 0.32 µM with CCRF-CEM. Besides, the IC50 with L929 TK- (Mus musculus) turned out to be 240 µM; in the experiment on CEM-TK(-) (Homo sapiens), 58.1 µM.

In the case of `Nc1ccn([C@@H]2O[C@H](COP(=O)(O)O)[C@@H](O)[C@H]2O)c(=O)n1`, the IC50 with CCRF-CEM is 0.1 µM. That is a sub-micromolar value.

As to `O=c1[nH]c(=O)n([C@H]2C[C@H](O)[C@@H](CO)O2)cc1F` [FLOXURIDINE], the IC50 stood at 0.012 µM in the experiment on L1210; 59 µM at Thymidylate synthase [2]; 7.3 µM on Thymidylate synthase [3]; 11 µM against Thymidylate synthase [5]; 0.043 µM at Thymidylate synthase [4]; 0.002 µM with CCRF-CEM. The IC50 in the experiment with L929 amounted to 7.7 µM; in the experiment on CEM-TK(-) it was 66.3 µM.

As to `Nc1ccn([C@@H]2O[C@H](CO)[C@@H](O)[C@@H]2O)c(=O)n1` [CYTARABINE], the half-inhibitory concentration (IC50) in the experiment on CCRF-CEM came to 0.09 µM. This counts as double-digit nanomolar.

For the molecule `COC(=O)[C@H](Cc1ccccc1)NP(=O)(O)OCC1OC(n2cc(F)c(=O)[nH]c2=O)CC1O` (some centres undefined), the IC50 with L1210 is 0.41 µM; on Thymidylate synthase [1], 1.1 µM; on Thymidylate synthase [2], 5 µM; on Thymidylate synthase [3], over 1000 µM; against Thymidylate synthase [4], 21 µM; with CCRF-CEM, 0.32 µM. Moreover, the IC50 in the experiment on L929 was found to be 200 µM; in the experiment on CEM-TK(-), 86.5 µM.

For the molecule `O=c1[nH]c(=O)n([C@H]2C[C@H](O)[C@@H](COP(=O)(O)O)O2)cc1F` [5-FLUORODEOXYURIDYLATE], the IC50 was found to be 0.015 µM with L1210, 0.0055 µM in the experiment on CCRF-CEM and 6.8 µM with L929.
